Activity calls are given as the source filed them. The calls are words filed in the database; no cut-off is given here.

This note sets out measurements from ChEMBL document CHEMBL1765085, “Cytotoxic and apoptosis-inducing activities of triterpene acids from Poria cocos” (J Nat Prod, 2011).

The test system of assay [1] is HL-60. As to the kind of experiment: Induction of apoptosis in human HL60 cells assessed as late apoptotic cells at 30 uM after 24 hrs by AnnexinV/propidium iodide staining (Rvb =3.3%). Format: functional.
For assay [2], the system named is HL-60. In words: Induction of apoptosis in human HL60 cells assessed as accumulation at Go/G1 phase at 30 uM after 48 hrs by flow cytometry (reference value: 51.4%). Format: functional. A digest of the protocol: (§1)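 Cells seeded at 1 × 10^5 per sample for HL60 and 1.5 × 10^5 for A549, then exposed to 30 μM for 0, 24 or 48 h. After a PBS wash, DNA was stained with Nim-DAPI for 10 min at room temperature. Phase distribution was read by flow cytometry, with the sub-G1 (fragmented DNA) fraction taken as the apoptosis index. Values are means of three experiments.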

Assay [3] concerns HL-60. In words: Induction of apoptosis in human HL60 cells assessed as necrotic cells at 30 uM after 48 hrs by AnnexinV/propidium iodide staining (Rvb =2.3%). Format: functional.
Assay [4] concerns A549. In words: Cell cycle arrest in human A549 cells assessed as accumulation at sub-G1 phase at 30 uM after 48 hrs by flow cytometry (reference value: 3.1%). It is filed as functional. The procedure, abridged:
as §1
(A flow cytometer gives signals particle by particle.)

Assay [5] relates to A549. As to the kind of experiment: Induction of mitochondrial signal transduction pathway-mediated apoptosis in human A549 cells assessed as increase in cleaved caspase-9 level at 30 uM after 24 to 48 hrs by Western blot analysis. (In general: A western blot detects proteins with antibodies after separation by electrophoresis.)
The subject of assay [6] is HL-60. In words: Induction of apoptosis in human HL60 cells assessed as necrotic cells at 30 uM after 24 hrs by AnnexinV/propidium iodide staining (Rvb =2.3%). It is filed as functional.
The test system of assay [7] is PANC-1. As to the kind of experiment: Cytotoxicity in human PANC1 cells assessed as cell viability after 48 hrs by MTT assay. Format: functional, cell-based. Conditions: PANC-1, 48 h. The procedure, abridged:
(§2)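 Growth conditions: RPMI 1640 for HL60, CRL1579, NIH:OVCAR-3, SK-BR-3, DU145 and PANC-1; D-MEM for A549; MEM for WI-38; all with 10% FBS and antibiotics, 37 °C, 5% CO2. Seeded at 3 × 10^3 cells/well (OVCAR-3 1 × 10^4), then treated 48 h with 10^-4 to 10^-6 M. MTT for 3 h, formazan dissolved in 0.04 M HCl/2-propanol, A570/630. IC50 (50% growth inhibition) from triplicates.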
On the technique in general: Tetrazolium assays rely on reduction of a dye to a coloured formazan, in cell work by metabolically active cells.

Assay [8] concerns HL-60. In words: Cell cycle arrest in human HL60 cells assessed as accumulation at sub-G1 phase at 30 uM after 24 hrs by flow cytometry (reference value: 3.0%). It is filed as functional. The procedure, abridged:
as §1

In assay [9] the test system is HL-60. In words: Induction of mitochondrial signal transduction pathway-mediated apoptosis in human HL60 cells assessed as increase in Bax level at 30 uM after 8 to 24 hrs by Western blot analysis. Conditions: TDE = time-dependent effect.
For assay [10], the system named is HL-60. In words: Induction of apoptosis in human HL60 cells assessed as viable cells at 30 uM after 48 hrs by AnnexinV/propidium iodide staining (Rvb =85.6%). Format: functional. As to conditions: HL-60, 48 h, read-out: Activity.
In assay [11] the test system is HL-60. As to the kind of experiment: Cell cycle arrest in human HL60 cells assessed as accumulation at S phase at 30 uM after 24 hrs by flow cytometry (reference value: 42.6%). Format: functional. The procedure, abridged:
as §1

In assay [12] the test system is A549. In words: Induction of mitochondrial signal transduction pathway-mediated apoptosis in human A549 cells assessed as increase in Bax level at 30 uM after 24 to 48 hrs by Western blot analysis. It is filed as functional, cell-based. The procedure, abridged: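 A549 cells (1.5 × 10^5) were pre-incubated 24 h, then given 30 μM for 24 or 48 h. Whole-cell lysates were run on 15% SDS-PAGE, transferred to PVDF and probed overnight at 4 °C for Bax, Bcl-2 and β-actin. The Bcl-2 band was quantified by densitometry relative to untreated cells, n = 3.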

Assay [13] in a line: Cytotoxicity in human AZ-521 cells assessed as cell viability after 48 hrs by MTT assay. Conditions: AZ-521, 48 h. Format: functional, cell-based.
The test system of assay [14] is A549. In words: Induction of apoptosis in human A549 cells assessed as late apoptotic cells at 30 uM after 48 hrs by AnnexinV/propidium iodide staining (Rvb =1.1%). Format: functional.
Assay [15] relates to HL-60. In words: Cell cycle arrest in human HL60 cells assessed as accumulation at S phase at 30 uM after 48 hrs by flow cytometry (reference value: 42.6%). It is filed as functional. A digest of the protocol:
as §1

The subject of assay [16] is HL-60. As to the kind of experiment: Induction of apoptosis in human HL60 cells assessed as viable cells at 30 uM after 24 hrs by AnnexinV/propidium iodide staining (Rvb =85.6%). It is filed as functional. Conditions: HL-60, 24 h, read-out: Activity.
The subject of assay [17] is A549. As to the kind of experiment: Cell cycle arrest in human A549 cells assessed as accumulation at G2/M phase at 30 uM after 48 hrs by flow cytometry (reference value: 4.9%). It is filed as functional. The procedure, abridged: as §1
The test system of assay [18] is A549. As to the kind of experiment: Cell cycle arrest in human A549 cells assessed as accumulation at Go/G1 phase at 30 uM after 48 hrs by flow cytometry (reference value: 64.3%). It is filed as functional. The procedure, abridged:
as §1

Assay [19] can be described thus: Cytotoxicity in human CRL1579 cells assessed as cell viability after 48 hrs by MTT assay. Format: functional, cell-based. A digest of the protocol: as §2
The subject of assay [20] is HL-60. As to the kind of experiment: Induction of mitochondrial signal transduction pathway-mediated apoptosis in human HL60 cells assessed as increase in cleaved caspase-8 level at 30 uM after 8 hrs by Western blot analysis. Format: functional, cell-based. A digest of the protocol:
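HL60 cells (1 × 10^6) pre-incubated 24 h, then exposed to 30 μM final for 8 h. Whole-cell lysates in extraction buffer, resolved on 15% SDS-PAGE, blotted to PVDF, probed overnight at 4 °C with anti-caspase-8 or anti-caspase-9 primary antibodies, β-actin as loading reference. Procaspase loss and cleaved caspase bands read.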

The test system of assay [21] is A549. As to the kind of experiment: Induction of apoptosis in human A549 cells assessed as early apoptotic cells at 30 uM after 24 hrs by AnnexinV/propidium iodide staining (Rvb =4.3%). It is filed as functional.
Assay [22] deals with A549. As to the kind of experiment: Cell cycle arrest in human A549 cells assessed as accumulation at Go/G1 phase at 30 uM after 24 hrs by flow cytometry (reference value: 64.3%). It is filed as functional. A digest of the protocol: as §1
Assay [23] has as its system HL-60. As to the kind of experiment: Cell cycle arrest in human HL60 cells assessed as accumulation at G2/M phase at 30 uM after 24 hrs by flow cytometry (reference value: 6.0%). It is filed as functional. The procedure, abridged:
as §1

The subject of assay [24] is HL-60. In words: Induction of apoptosis in human HL60 cells assessed as early apoptotic cells at 30 uM after 48 hrs by AnnexinV/propidium iodide staining (Rvb =7.6%).

As to `C=C(CC[C@@H](CO)[C@H]1[C@H](O)C[C@@]2(C)C3=CC[C@@H](C(=C)C)[C@](C)(CCCO)C3=CC[C@]12C)C(C)C` [PORICOTRIOL A], the Activity is given as 14% in [1]; 58.6% in assay [2]; 2.5% in assay [3]; 17.4% in assay [4]; 3.2% in assay [6]; 35.4% in assay [8]. Further, the Activity entry in assay [9] is “tde”; in assay [11] it was 28.9%; in assay [14], 20.2%; in assay [15], 30.5%; in assay [17], 3.6%; in [18], 73%. In addition, the Activity amounted to 3.5% in assay [21], 77.2% in assay [22], 8.8% in assay [23] and 52.5% in [24]. In addition, the result in [5] and in [12] was inactive. Moreover, the IC50 in assay [7] amounted to 26.3 µM; in [13] it was 1.4 µM; in assay [19], 5.5 µM. For the same molecule, the viability at 30 µM in [10] came to 14.7%; in assay [16] it was 34.8%. For the same molecule, the result in [20] was Active.

The term IC50 denotes the concentration that gives 50% inhibition.
